PubChem BioAssay
Records with an inconclusive call do not appear.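 How the source made its calls, unless noted: active means growth inhibition above 25% in both replicates, a cutoff set 3 SD above the mean; inconclusive means above 25% in only one replicate; inactive means the rest.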

Columns and labels:
[1] = S. cerevisiae growth inhibition in permissive medium (OD615), pilot counter-assay for S. cerevisiae lifespan shortening project, permissive growth control (AID 705); details: OD615, 24 h, at 10 µM, active compounds read high
Outline: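 assay system = Saccharomyces cerevisiae strain carrying genetically modified DeaD replicative-lifespan system | technique = absorbance (optical density) at 615 nm | buffer or medium = permissive raffinose/galactose medium | timing = cells pre-grown 4 h, then 24 h compound exposure, 30 °C humidified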

[2] = S. cerevisiae growth inhibition in restrictive medium, OD615, pilot screen, restrictive growth control, yeast lifespan reduction project (AID 706;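 active means growth inhibition above a set limit, 3 SD over mean compound inhibition, in both replicates, cut at about 43% in these data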;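 further: modified DeaD lifespan yeast strain shifted to restrictive glucose medium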); details: OD615, 48 h, at 10 µM, active compounds read high
Outline: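 System: modified S. cerevisiae. Buffer or medium: CSMM-D glucose medium. Incubation: 4 h pre-growth plus 48 h compound exposure, 30 °C. Detection: absorbance (optical density) measured at 615 nm.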

[3] = doxorubicin toxicity protection in MRP-1 cells – H69AR cells, CellTiter-Glo, duplicate, MRP-1 activator project, pilot screen (AID 807;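 active means viability increase at or above a cutoff of the median across tested compounds plus 3 SD, cut at about 8.5% in these data, passing the limit was not always enough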;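 further: compound pretreatment 18-22 h then 72 h combined with doxorubicin; 0% = doxorubicin alone and 100% = vehicle without doxorubicin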); details: H69AR viability with doxorubicin, CellTiter-Glo luminescence; at 10 µM; active compounds read high
[4] = viability of HCT116 without oncogenic beta-catenin – human colon tumor cells, pilot screen (AID 823;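 active means cell viability at or below a set limit in both duplicate runs, the limit being the all-compound median minus 4 SD, cut at about 23% in these data, passing the limit was not always enough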;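 further: 0% = wells killed by 20 µM Hyamine and 100% = untreated DMSO cell wells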); details: HCT116 beta-catenin knockout viability, CellTiter-Glo, 60 h; at 10 µM; active compounds read low
[5] = viability of PTEN-null HCT116 cells – cell-based, HCT116 clonal line, CellTiter-Glo, pilot screen (AID 824;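 active means viability at or below 27.92% in each of two runs, the all-compound median minus 4 SD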;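 further: 0% = 20 µM Hyamine control and 100% = vehicle cell control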); details: HCT116 PTEN-deleted viability, 60 h, at 10 µM, active compounds read low
[6] = RAM pathway blockade in budding yeast – dse1pr::URA3 reporter, 5-FOA selection, pilot screen (AID 869;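 active means inhibition over a set limit, the all-compound mean plus 3 SD, in both replicate runs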;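 further: 0% = DMSO wells with no growth and 100% = 10 µM 1-NA-PP1 with full growth; RAM network block rescues cells from 5-FOA so hits raise OD615 growth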); details: S. cerevisiae dse1pr::URA3 5-FOA growth, OD615, 2 d; at 10 µM; active compounds read high; strain carries analog-sensitive mutant Cbk1 kinase
[7] = RAM signaling pathway blockade in yeast – S. cerevisiae, Pdr1DBD-CYC8 efflux-inhibited sensitized strain, primary screen (AID 1298;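 active means RAM network inhibition above 8.4% in each of two replicates, 3 SD over the compound average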;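 further: 0% = DMSO untreated cells without growth and 100% = 10 µM 1-NA-PP1 full growth; higher means more yeast growth rescued from 5-FOA killing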); details: S. cerevisiae cbk1-as DSE1-URA3 strain, 5-FOA growth OD615, 2 d; at 50 µM; active compounds read high

CCSc1nnc(NC(=O)CCn2c(=O)oc3ccccc32)s1
inactive: growth inhibition [1] -3.29% | growth inhibition [2] -6.38% | viability increase [3] -0.78% | viability [4] 102% | viability [5] 103% | inhibition [6] 0.22% | RAM network inhibition [7] 9.53%

CCCCCSc1nc2c(c(=O)[nH]c(=O)n2C)n1C
inactive: growth inhibition [1] -12.6% | growth inhibition [2] -5.52% | viability increase [3] -2.27% | viability [4] 90.3% | viability [5] 79.6% | inhibition [6] 2.1% | RAM network inhibition [7] 0.68%

COc1ccc(N2CCCCn3c2nc2c3c(=O)[nH]c(=O)n2C)cc1
inactive: growth inhibition [1] -18.4% | growth inhibition [2] -15.6% | viability increase [3] -2.97% | viability [4] 90.3% | viability [5] 90.9% | inhibition [6] 1.88% | RAM network inhibition [7] 2.42%

COC(=O)C1CCCN1C(C(=O)NC1CCCCC1)c1ccc(Cl)cc1 (stereo not drawn)
inactive: growth inhibition [1] -15.1% | growth inhibition [2] -2.47% | viability increase [3] 1.72% | viability [4] 82.7% | viability [5] 74.9% | inhibition [6] 0.02% | RAM network inhibition [7] 2.27%

CC(=O)c1c(C)[nH]c(C(=O)N2c3ccccc3CC2C)c1C (stereo not drawn)
inactive: growth inhibition [1] -1.11% | growth inhibition [2] 3.09% | viability increase [3] -0.41% | viability [4] 92.3% | viability [5] 92.6% | inhibition [6] 0.755% | RAM network inhibition [7] 3.82%

CCOC(=O)N1CCN(C(=O)c2ccc3c(SCC(=O)O)c4c(nc3c2)CCC4)CC1
inactive: growth inhibition [1] -7.38% | growth inhibition [2] 3.22% | viability increase [3] -1.86% | viability [4] 102% | viability [5] 93% | inhibition [6] 0.9% | RAM network inhibition [7] 2.81%

CCN(CC)CCCN1C(=O)C(O)=C(C(=O)c2ccc(C)o2)C1c1cccs1 (stereo not drawn)
inactive: growth inhibition [1] 0.37% | growth inhibition [2] -6.93% | viability increase [3] -4.04% | viability [4] 97.5% | viability [5] 96.2% | inhibition [6] 2.01% | RAM network inhibition [7] 2.8%

O=C1C2CCCN2C(c2ccccc2)N1c1ccc(F)cc1 (stereo not drawn)
inactive: growth inhibition [1] -1.42% | growth inhibition [2] 3.23% | viability increase [3] -2.06% | viability [4] 96.9% | viability [5] 89.3% | inhibition [6] 2.05% | RAM network inhibition [7] 2.34%

CC1CC(C)CN(c2nc3c(c(=O)[nH]c(=O)n3C)n2CCSc2nc3ccccc3o2)C1 (stereo not drawn)
inactive: growth inhibition [1] -8.58% | growth inhibition [2] -7.3% | viability increase [3] -2.41% | viability [4] 93.2% | viability [5] 93.6% | inhibition [6] 0.335% | RAM network inhibition [7] -0.32%

CC(=O)Nc1ccc(NC(=O)c2ccco2)cc1
inactive: growth inhibition [1] -9.41% | growth inhibition [2] -14.5% | viability increase [3] -2.09% | viability [4] 94.1% | viability [5] 96.8% | inhibition [6] -0.19% | RAM network inhibition [7] 2.4%

O=S(=O)(NCCCN1CCN(c2ccccc2F)CC1)c1cccc2cccnc12
inactive: growth inhibition [1] -1.96% | growth inhibition [2] 6.3% | viability increase [3] -2.92% | viability [4] 77.9% | viability [5] 77.4% | inhibition [6] 0.97% | RAM network inhibition [7] 5.43%

O=C(OCCN1C(=O)c2ccccc2C1=O)c1cccs1
inactive: growth inhibition [1] -5.91% | growth inhibition [2] -1.62% | viability increase [3] -1.54% | viability [4] 104% | viability [5] 100% | inhibition [6] 0.61% | RAM network inhibition [7] 2.97%

CCOC(=O)C1CCN(CC(O)COc2ccc(C(C)(C)CC)cc2)CC1 (stereo not drawn)
inactive: growth inhibition [1] -14% | growth inhibition [2] -10.4% | viability increase [3] -4.71% | viability [4] 65.6% | viability [5] 73.5% | inhibition [6] -0.58% | RAM network inhibition [7] 0.78%

CC(C)C(=O)Nc1ccc(Nc2ccccc2)cc1
inactive: growth inhibition [1] -3.29% | growth inhibition [2] -8.34% | viability increase [3] 0.79% | viability [4] 105% | viability [5] 104% | inhibition [6] 0.87% | RAM network inhibition [7] 2.52%

Cc1ccc(C)c(N2CCN(CC(=O)Nc3ccc4[nH]c(=O)[nH]c4c3)CC2)c1
inactive: growth inhibition [1] -13.7% | growth inhibition [2] -14.9% | viability increase [3] -5.54% | viability [4] 92.9% | viability [5] 89.1% | inhibition [6] 0.03% | RAM network inhibition [7] 1.87%

COC(=O)C(C)Sc1nnc(Cc2cc(=O)[nH]c(=O)[nH]2)n1-c1ccc(Cl)cc1 (stereo not drawn)
inactive: growth inhibition [1] -13.7% | growth inhibition [2] -7.63% | viability increase [3] -1.15% | viability [4] 104% | viability [5] 95.6% | inhibition [6] 1.97% | RAM network inhibition [7] 1%

CCOc1ccc(-c2nc(CSc3nncs3)cs2)cc1OC
inactive: growth inhibition [1] 4.37% | growth inhibition [2] 16.2% | viability increase [3] -3.61% | viability [4] 84.1% | viability [5] 82% | inhibition [6] 0.655% | RAM network inhibition [7] 5.42%

O=C(O)c1c2c(nc3ccc(S(=O)(=O)N4CCC(C(=O)N5CCCCC5)CC4)cc13)CCCC2
inactive: growth inhibition [1] -3.06% | growth inhibition [2] -3.51% | viability increase [3] 0.51% | viability [4] 97.3% | viability [5] 92.8% | inhibition [6] 0.79% | RAM network inhibition [7] 1.98%

CC1CCc2nn(CC(=O)N3CCCCCC3)cc2C1 (stereo not drawn)
inactive: growth inhibition [1] -3.02% | growth inhibition [2] 1.8% | viability increase [3] -0.62% | viability [4] 100% | viability [5] 91.4% | inhibition [6] 1.23% | RAM network inhibition [7] 1.06%

COc1ccc(C)cc1NC(=O)CN(c1ccc(F)cc1)S(C)(=O)=O
inactive: growth inhibition [1] -20.5% | growth inhibition [2] -18.5% | viability increase [3] -1.76% | viability [4] 92.4% | viability [5] 103% | inhibition [6] 1.31% | RAM network inhibition [7] 4.09%

O=C(CCCC(=O)NCC1CCCO1)NCC1CCCO1 (stereo not drawn)
inactive: growth inhibition [1] -1.28% | growth inhibition [2] 7.34% | viability increase [3] -1.38% | viability [4] 101% | viability [5] 101% | inhibition [6] 0.185% | RAM network inhibition [7] 1.12%

O=C(CC1SC(=Nc2ccccc2)N(CCCO)C1=O)Nc1ccc(Cl)cc1 (stereo not drawn)
inactive: growth inhibition [1] -6.75% | growth inhibition [2] -7.97% | viability increase [3] -6.7% | viability [4] 48.1% | viability [5] 42.1% | inhibition [6] 0.52% | RAM network inhibition [7] 1.29%

CCNC(=O)c1c(C)nc2ccccn12
inactive: growth inhibition [1] 3.27% | growth inhibition [2] -7.95% | viability increase [3] -3.03% | viability [4] 101% | viability [5] 91% | inhibition [6] -0.1% | RAM network inhibition [7] 0.67%

O=C(O)CC(Cn1cnnn1)c1ccccc1 (stereo not drawn)
inactive: growth inhibition [1] 3.8% | growth inhibition [2] -2.96% | viability increase [3] -0.66% | viability [4] 103% | viability [5] 101% | inhibition [6] 1.12% | RAM network inhibition [7] 2.58%
